Data from ChEMBL document CHEMBL1165875, “Synthesis and evaluation of 9-benzylideneamino derivatives of homocamptothecin as potent inhibitors of DNA topoisomerase I” (Eur J Med Chem, 2010).
pIC50: −log10 of the molar value. The source made the active and inactive calls. No cut-off for these calls is given here.

How the values were obtained:
[1] = system: MDA-MB-435; experiment: Cytotoxicity against human MDA-MB-435 cells after 3 days by MTT assay; type: functional, cell-based; settings: MDA-MB-435, 72 h
Procedure, shortened: (§1)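 MTT read-out: formazan dissolved in DMSO, absorbance at 570 nm, compound-free wells as blanks. Survival expressed as percentage of untreated control wells.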

[2] = system: A549; experiment: Cytotoxicity against human A549 cells after 3 days by MTT assay; type: functional, cell-based; settings: A549, 72 h; procedure, shortened: as §1
[3] = system: LoVo; experiment: Cytotoxicity against human LoVo cells after 3 days by MTT assay; type: functional, cell-based; settings: 72 h; procedure, shortened: as §1
[4] = biological target: T1, Topoisomerase I (Bos taurus) (UniProt Q2HPH0); experiment: Inhibition of calf thymus DNA topoisomerase 1-mediated pBR322 DNA cleavage
T1 sequence (whole entry): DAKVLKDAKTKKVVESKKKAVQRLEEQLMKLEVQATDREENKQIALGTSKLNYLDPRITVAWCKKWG
Procedure, shortened: (§2)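 Calf thymus Topo I with supercoiled pBR322 DNA in Topo I buffer with 0.1% BSA, 20 uL reactions. Reactions stopped with loading buffer (EDTA, glycerol, xylene cyanol FF, bromophenol blue). Products resolved on 0.8% agarose in TAE, 40 min at 120 V. Gel stained with ethidium bromide at room temperature and imaged under UV.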

[5] = biological target: T1, Topoisomerase I (Bos taurus); experiment: Inhibition of calf thymus DNA topoisomerase 1-mediated pBR322 DNA cleavage at 1 uM; procedure, shortened: as §2

Activity [4] | Activity [5] | SMILES | pIC50 [1] | pIC50 [2] | pIC50 [3]
 |  | CC[C@]1(O)CC(=O)OCc2c1cc1n(c2=O)Cc2c-1nc1cccc(/N=C/c3ccc(Cl)cc3Cl)c1c2C | 6.44 | 5.44 | 5.38
 |  | CC[C@]1(O)CC(=O)OCc2c1cc1n(c2=O)Cc2c-1nc1cccc(/N=C/c3ccc(C)cc3C)c1c2C | 6.14 | 5.62 | 5.06
Active |  | CC[C@]1(O)CC(=O)OCc2c1cc1n(c2=O)Cc2c-1nc1cccc(/N=C/c3ccccc3C)c1c2C | 8.41 | 5.48 | 5.86
Active |  | CC[C@]1(O)CC(=O)OCc2c1cc1n(c2=O)Cc2c-1nc1cccc(/N=C/c3ccccc3OC)c1c2C | 8.66 | 5.64 | 5.71
 |  | CC[C@]1(O)CC(=O)OCc2c1cc1n(c2=O)Cc2c-1nc1cccc(/N=C/c3ccc(Cl)cc3)c1c2C | 7.96 | 5.59 | 5.79
 |  | CC[C@]1(O)CC(=O)OCc2c1cc1n(c2=O)Cc2c-1nc1cccc(/N=C/c3cccc(C)c3)c1c2C | 7.80 | 5.53 | 5.59
 |  | CC[C@]1(O)CC(=O)OCc2c1cc1n(c2=O)Cc2c-1nc1cccc(NC(C)=O)c1c2C | 5.36 | 3.82 | 3.72
 |  | CC[C@]1(O)CC(=O)OCc2c1cc1n(c2=O)Cc2c-1nc1cccc(/N=C/c3ccc(C(C)(C)C)cc3)c1c2C | 6.57 | 5.34 | 5.37
Active | inactive | CC[C@]1(O)CC(=O)OCc2c1cc1n(c2=O)Cc2c-1nc1cccc(N)c1c2C | 6.96 | 5.45 | 4.99
 |  | CC[C@]1(O)CC(=O)OCc2c1cc1n(c2=O)Cc2c-1nc1cccc(/N=C/c3cccc([N+](=O)[O-])c3)c1c2C | 7.85 | 5.26 | 5.97
 |  | CC[C@]1(O)CC(=O)OCc2c1cc1n(c2=O)Cc2c-1nc1cccc(/N=C/c3ccc(Br)cc3)c1c2C | 7.74 | 5.73 | 5.24
 |  | CC[C@]1(O)CC(=O)OCc2c1cc1n(c2=O)Cc2c-1nc1cccc(/N=C/c3ccc(N(C)C)cc3)c1c2C | 8.01 | 5.52 | 5.47
 |  | CC[C@@]1(O)C(=O)OCc2c1cc1n(c2=O)Cc2cc3c(CN(C)C)c(O)ccc3nc2-1 [TOPOTECAN] | 7.10 | 5.96 | 5.92
 |  | CC[C@]1(O)CC(=O)OCc2c1cc1n(c2=O)Cc2c-1nc1cccc(/N=C/c3cc(C)cc(C)c3)c1c2C | 5.93 | 5.25 | 5.22
Active |  | CC[C@]1(O)CC(=O)OCc2c1cc1n(c2=O)Cc2c-1nc1cccc(/N=C/c3ccc(C)cc3)c1c2C | 8.04 | 5.55 | 6.04
